Measurements reported in ChEMBL document CHEMBL1157643, “SAR and molecular mechanism study of novel acylhydrazone compounds targeting HIV-1 CA” (Bioorg Med Chem, 2010).
Activity calls are given as the source filed them. The rule behind the calls is not given here.

Assays:
[1] = Cytotoxicity against mock-infected human CEM174 cells after 5 days by MTT assay; type: cell-based; details: read-out: TC50
Method in brief: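 Uninfected CEM174 cells handled as in the antiviral assay (1 × 10⁵ cells/mL, compound dilutions, 5 days, 37 °C, 5% CO₂). Proliferation read by MTT reduction. TC₅₀ = concentration inhibiting cell proliferation by 50%.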

[2] = system: Simian immunodeficiency virus; assay: Antiviral activity against SIV-induced syncytium in human CEM174 cells assessed as inhibition of virus-induced cytopathogenicity after 5 days; type: functional, organism-based; details: CEM174, 120 h
Method in brief: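 CEM174 cells at 1 × 10⁵ cells/mL in 96-well format, infected with 100 TCID₅₀ SIV per well alongside serial dilutions of compound. Incubated 5 days at 37 °C, 5% CO₂, humidified. Syncytium (giant cell) formation scored microscopically. EC₅₀ = concentration protecting cells 50% against SIV cytopathogenicity.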

[3] = Therapeutic index, TC50 for human CEM174 cells to EC50 for SIV-induced syncytium in human CEM174 cells; type: cell-based; details: read-out: TI
Method in brief: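 Ratio TC₅₀/EC₅₀. TC₅₀ comes from the MTT proliferation assay in uninfected CEM174 cells. EC₅₀ comes from microscopic scoring of syncytia in CEM174 cells infected with 100 TCID₅₀ SIV per well. Both were run over 5 days at 37 °C, 5% CO₂.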

[4] = molecular target: Structural capsid protein (Human immunodeficiency virus 1) (UniProt Q76129); assay: Binding affinity to HIV1 capsid protein assessed as viral capsid assembly rate at 1 mM by ultraviolet spectrophotometry (RVb= 60.56 +/- 3.77 milliOD/min)
[5] = molecular target: Structural capsid protein (Human immunodeficiency virus 1) (UniProt Q76129); assay: Binding affinity to HIV1 capsid protein assessed as inhibition of viral capsid assembly at 1 mM after 600 mins by turbidity-based ultraviolet spectrophotometry

Chain of Structural capsid protein (Human immunodeficiency virus 1) (Q76129 as listed by the source): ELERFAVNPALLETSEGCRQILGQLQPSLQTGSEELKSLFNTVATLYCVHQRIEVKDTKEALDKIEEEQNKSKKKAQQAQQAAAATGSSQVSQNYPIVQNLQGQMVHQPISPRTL

| Structure (SMILES) | CC50 at 120 h [1] [µM] | EC50 [2] [µM] | selectivity ratio [3] | Activity (milli optical density/minute) [4] | inhibition [5] |
| --- | --- | --- | --- | --- | --- |
| COc1ccc(C(=O)N[C@@H](Cc2ccc(O)cc2)C(=O)N/N=C/c2ccco2)cc1 | 30.6 | 9.03 | 3.38 | 19.1 | – |
| CC[C@@H](C)[C@H](NC(=O)c1ccc(OC)cc1)C(=O)N/N=C/c1ccc(C)cc1 | > 100 | 13.9 | > 7.2 | 33.4 | inactive |
| COc1ccc(C(=O)N[C@@H](Cc2c[nH]cn2)C(=O)N/N=C/c2ccc(C)cc2)cc1 | > 100 | 1.55 | > 64.5 | 6.05 | – |
| COc1ccc(C(=O)N[C@@H](Cc2ccc(O)cc2)C(=O)N/N=C/c2ccc(C)cc2)cc1 | 41.1 | 5.21 | 7.9 | 20.4 | – |
| CC[C@@H](C)[C@H](NC(=O)c1ccc(OC)cc1)C(=O)N/N=C/c1ccc(O)cc1 | > 100 | 4.15 | > 24.1 | 30.1 | – |
| COc1ccc(C(=O)N[C@H](C(=O)N/N=C/c2ccccc2)C(C)C)cc1 | > 100 | 4.08 | > 24.5 | – | – |
| COc1ccc(C(=O)N[C@@H](Cc2c[nH]cn2)C(=O)N/N=C/c2ccc(Cl)cc2)cc1 | > 100 | 3.27 | > 30.6 | 8.89 | – |
| Cc1ccc(S(=O)(=O)C[C@@H](Cc2ccccc2)C(=O)N/N=C/c2ccc3c(c2)OCO3)cc1 | – | 0.17 | – | – | – |
| COc1ccc(C(=O)N[C@H](C(=O)N/N=C/c2ccc(O)cc2)[C@@H](C)O)cc1 | > 100 | 8.13 | > 12.3 | 24.9 | – |
| COc1ccc(C(=O)N[C@H](C(=O)N/N=C/c2ccc(Cl)cc2)[C@@H](C)O)cc1 | > 100 | 4.98 | > 20.1 | 49.5 | – |
| CC[C@@H](C)[C@H](NC(=O)c1ccc(OC)cc1)C(=O)N/N=C/c1ccccc1 | 77.9 | 7.65 | 10.2 | 25.4 | – |
| COc1ccc(C(=O)N[C@@H](Cc2c[nH]cn2)C(=O)N/N=C/c2ccccc2)cc1 | > 100 | 0.56 | > 179 | 3.26 | Active |
| COc1ccc(C(=O)N[C@H](C(=O)N/N=C/c2ccc(C)cc2)[C@H](C)O)cc1 | > 100 | 8.17 | > 12.2 | 11.9 | – |
| COc1ccc(C(=O)N[C@H](C(=O)N/N=C/c2ccccc2)[C@H](C)O)cc1 | > 100 | 0.77 | > 130 | 21.4 | – |
| CCC(C)[C@H](NC(=O)c1ccc(OC)cc1)C(=O)N/N=C/c1ccc(Cl)cc1 (mixture of isomers) | > 100 | 8.1 | > 12.3 | 10.2 | – |
| COc1ccc(C(=O)N[C@@H](Cc2ccc(O)cc2)C(=O)N/N=C/c2ccc(Cl)cc2)cc1 | 40 | 14.9 | 2.69 | 24.3 | inactive |
| COc1ccc(C(=O)N[C@@H](Cc2c[nH]cn2)C(=O)N/N=C/c2ccc([N+](=O)[O-])cc2)cc1 | > 100 | 4.4 | > 22.7 | 12.6 | – |
| COc1ccc(C(=O)N[C@@H](Cc2ccc(O)cc2)C(=O)N/N=C/c2ccccc2)cc1 | > 100 | 4.61 | > 21.7 | 32.5 | – |
| CC[C@@H](C)[C@H](NC(=O)c1ccc(OC)cc1)C(=O)N/N=C/c1ccco1 | > 100 | 1.7 | > 58.8 | 5.82 | – |
| COc1ccc(C(=O)N[C@@H](C)C(=O)N/N=C/c2ccccc2)cc1 | > 100 | 6.41 | > 15.6 | – | – |
| COc1ccc(/C=N/NC(=O)[C@H](Cc2c[nH]cn2)NC(=O)c2ccc(OC)cc2)cc1 | > 100 | 0.41 | > 244 | 3.58 | Active |
| COc1ccc(C(=O)N[C@@H](Cc2c[nH]cn2)C(=O)N/N=C/c2ccc(O)cc2)cc1 | > 100 | 3.18 | > 31.4 | 24.7 | – |
| COc1ccc(C(=O)N[C@@H](Cc2ccc(O)cc2)C(=O)N/N=C/c2ccc(O)cc2)cc1 | > 100 | 7.81 | > 12.8 | 8.77 | – |
| COc1ccc(C(=O)N[C@@H](Cc2c[nH]cn2)C(=O)N/N=C/c2ccco2)cc1 | > 100 | 8.44 | > 11.8 | 29.3 | – |
